According to publication PMC4769423 (BMJ Open Respiratory Research, 2016):

Tested on: OVA-sensitised Brown Norway rat
Assay: OVA-sensitised and challenged Brown Norway rat allergy model
Assay type: in vivo
Details: 1 mg/kg intratracheal, 24 h before and 24 h after OVA challenge
Procedure, shortened: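 In OVA-sensitised Brown Norway rats, the test compound was given intratracheally 24 h before and 24 h after OVA challenge (5 sensitised-only, 9 dosed per point; or groups of eight). Alternatively, from 14 days post-sensitisation, rats received 1 mg/kg weekly for eight doses (10 per point), then aerosolised OVA 26 days later. BAL eosinophils and IL-13 were measured 48 h post-challenge. Results were given as mean±SEM; Mann-Whitney U test versus vehicle-dosed OVA controls.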

With CCCC1O[C@@H]2C[C@H]3[C@@H]4CCC5=CC(=O)C=C[C@]5(C)[C@H]4[C@@H](O)C[C@]3(C)[C@]2(C(=O)CO)O1 (stereo partly shown) [budesonide] the “efficacy of acute dosing (BAL eosinophils, IL-13)” value was “demonstrated efficacy”.
